Calls of active or inactive are those of the source. The calls are words filed in the database; no cut-off is given here.
Legend:
IGROV-1 [1] = assay: Induction of apoptosis in human IGROV1 cells at IC80 after 72 hrs by TUNEL and flow cytometry analysis (reference value: 4%); format: functional
[2] = Antiproliferative activity against p53 defective cis-platinum-resistant human IGROV1/Pt1 cells assessed as growth inhibition after 72 hrs; format: functional, cell-based; conditions: IGROV-1/Pt1, 72 h
Procedure, shortened: (§1)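 Log-phase cells seeded in duplicate in 6-well plates; drug added 24 h after seeding. Cells harvested 72 h after drug exposure and counted with a cell counter. IC50 = drug concentration giving 50% reduction in cell number versus untreated control.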

Histone deacetylase 2 = Histone deacetylase 2 (Homo sapiens, UniProt Q92769); format: cell-based, HeLa
Histone deacetylase 2, sequence (Q92769 whole entry): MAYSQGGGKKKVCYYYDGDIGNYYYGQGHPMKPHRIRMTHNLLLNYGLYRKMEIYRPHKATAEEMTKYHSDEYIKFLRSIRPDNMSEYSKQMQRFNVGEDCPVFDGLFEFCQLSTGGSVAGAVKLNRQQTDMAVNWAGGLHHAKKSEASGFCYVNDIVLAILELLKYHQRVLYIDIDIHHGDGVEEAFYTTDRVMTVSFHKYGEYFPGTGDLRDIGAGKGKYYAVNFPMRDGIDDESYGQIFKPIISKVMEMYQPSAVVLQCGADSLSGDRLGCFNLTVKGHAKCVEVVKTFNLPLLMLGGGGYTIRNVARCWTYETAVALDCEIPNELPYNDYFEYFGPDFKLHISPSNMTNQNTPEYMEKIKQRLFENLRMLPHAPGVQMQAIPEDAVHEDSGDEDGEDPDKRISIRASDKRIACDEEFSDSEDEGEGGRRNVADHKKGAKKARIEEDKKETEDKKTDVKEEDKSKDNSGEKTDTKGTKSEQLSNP

cells = format: functional, cell-based; conditions: Homo sapiens, NCI-H460, 72 h
HCT-116 [3] = assay: Antiproliferative activity against human HCT116 cells assessed as growth inhibition after 72 hrs; format: functional, cell-based; conditions: HCT-116, 72 h; procedure, shortened: as §1
IGROV-1 [4] = assay: Antiproliferative activity against human IGROV1 cells assessed as growth inhibition after 72 hrs; format: functional, cell-based; conditions: IGROV-1, 72 h; procedure, shortened: as §1
Histone deacetylase 1 = Histone deacetylase 1 (Homo sapiens, UniProt Q13547); assay: Inhibition of human HDAC1 using fluorogenic tetrapeptide RHKKAc as substrate
Histone deacetylase 1, sequence (Q13547 whole entry): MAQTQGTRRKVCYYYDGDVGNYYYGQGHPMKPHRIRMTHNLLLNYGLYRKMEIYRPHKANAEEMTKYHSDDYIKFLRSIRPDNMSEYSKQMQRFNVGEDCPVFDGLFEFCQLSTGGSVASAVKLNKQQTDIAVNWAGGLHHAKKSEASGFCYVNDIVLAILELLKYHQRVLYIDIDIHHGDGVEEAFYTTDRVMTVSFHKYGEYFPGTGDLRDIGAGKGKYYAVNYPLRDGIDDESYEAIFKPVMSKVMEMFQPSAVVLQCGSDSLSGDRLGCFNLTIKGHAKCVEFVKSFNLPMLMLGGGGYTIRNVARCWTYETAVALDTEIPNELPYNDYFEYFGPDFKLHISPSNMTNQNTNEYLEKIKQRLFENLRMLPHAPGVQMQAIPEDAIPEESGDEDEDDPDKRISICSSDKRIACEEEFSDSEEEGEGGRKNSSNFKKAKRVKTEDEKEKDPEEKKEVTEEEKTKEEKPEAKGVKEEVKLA

Histone deacetylase 3 = Histone deacetylase 3 (Homo sapiens, UniProt O15379)
Histone deacetylase 3, sequence (O15379 whole entry): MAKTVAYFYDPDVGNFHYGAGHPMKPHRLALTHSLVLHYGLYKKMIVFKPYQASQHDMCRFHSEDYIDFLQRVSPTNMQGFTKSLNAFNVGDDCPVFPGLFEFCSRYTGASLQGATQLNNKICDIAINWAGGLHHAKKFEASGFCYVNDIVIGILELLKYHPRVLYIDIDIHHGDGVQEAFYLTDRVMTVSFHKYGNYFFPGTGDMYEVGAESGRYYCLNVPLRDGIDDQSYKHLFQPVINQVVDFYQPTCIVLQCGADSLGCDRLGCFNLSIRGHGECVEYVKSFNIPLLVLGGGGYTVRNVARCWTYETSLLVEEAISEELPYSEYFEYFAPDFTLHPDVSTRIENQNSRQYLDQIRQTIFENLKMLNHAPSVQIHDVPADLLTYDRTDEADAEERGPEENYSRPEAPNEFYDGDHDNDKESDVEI

Histone deacetylase 4 = Histone deacetylase 4 (Homo sapiens, UniProt P56524); assay: Inhibition of human HDAC4 using fluorogenic tetrapeptide RHKKAc as substrate
Histone deacetylase 4, sequence (P56524 whole entry): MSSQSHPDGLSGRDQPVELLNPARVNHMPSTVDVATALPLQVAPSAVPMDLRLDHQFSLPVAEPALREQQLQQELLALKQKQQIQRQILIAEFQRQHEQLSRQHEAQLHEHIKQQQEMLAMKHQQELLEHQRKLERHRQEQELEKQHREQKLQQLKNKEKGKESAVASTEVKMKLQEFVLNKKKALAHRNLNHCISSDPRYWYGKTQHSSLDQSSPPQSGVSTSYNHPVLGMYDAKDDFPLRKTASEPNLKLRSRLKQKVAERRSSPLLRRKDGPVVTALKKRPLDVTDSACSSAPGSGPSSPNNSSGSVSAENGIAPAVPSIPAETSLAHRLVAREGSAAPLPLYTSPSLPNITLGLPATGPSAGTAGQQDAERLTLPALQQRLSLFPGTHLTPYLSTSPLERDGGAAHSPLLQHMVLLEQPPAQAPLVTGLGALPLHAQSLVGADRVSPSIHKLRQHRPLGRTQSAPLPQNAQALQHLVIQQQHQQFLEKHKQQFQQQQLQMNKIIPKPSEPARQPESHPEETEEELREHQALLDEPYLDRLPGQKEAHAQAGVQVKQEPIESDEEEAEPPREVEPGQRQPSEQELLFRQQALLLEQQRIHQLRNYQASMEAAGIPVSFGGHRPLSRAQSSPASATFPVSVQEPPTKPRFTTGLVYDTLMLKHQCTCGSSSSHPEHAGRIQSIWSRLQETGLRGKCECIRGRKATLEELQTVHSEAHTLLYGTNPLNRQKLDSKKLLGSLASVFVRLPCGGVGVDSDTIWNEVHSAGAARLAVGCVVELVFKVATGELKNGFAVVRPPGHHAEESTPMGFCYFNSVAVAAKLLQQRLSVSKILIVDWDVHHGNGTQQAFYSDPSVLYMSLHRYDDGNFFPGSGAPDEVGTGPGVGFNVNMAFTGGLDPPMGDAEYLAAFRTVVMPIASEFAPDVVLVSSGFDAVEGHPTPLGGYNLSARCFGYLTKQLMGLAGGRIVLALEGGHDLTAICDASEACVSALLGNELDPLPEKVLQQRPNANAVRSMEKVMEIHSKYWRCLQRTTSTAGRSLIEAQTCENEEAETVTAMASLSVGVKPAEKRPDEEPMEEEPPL

Histone deacetylase 5 = Histone deacetylase 5 (Homo sapiens, UniProt Q9UQL6); assay: Inhibition of human HDAC5 using fluorogenic tetrapeptide RHKKAc as substrate
Histone deacetylase 5, sequence (Q9UQL6 whole entry): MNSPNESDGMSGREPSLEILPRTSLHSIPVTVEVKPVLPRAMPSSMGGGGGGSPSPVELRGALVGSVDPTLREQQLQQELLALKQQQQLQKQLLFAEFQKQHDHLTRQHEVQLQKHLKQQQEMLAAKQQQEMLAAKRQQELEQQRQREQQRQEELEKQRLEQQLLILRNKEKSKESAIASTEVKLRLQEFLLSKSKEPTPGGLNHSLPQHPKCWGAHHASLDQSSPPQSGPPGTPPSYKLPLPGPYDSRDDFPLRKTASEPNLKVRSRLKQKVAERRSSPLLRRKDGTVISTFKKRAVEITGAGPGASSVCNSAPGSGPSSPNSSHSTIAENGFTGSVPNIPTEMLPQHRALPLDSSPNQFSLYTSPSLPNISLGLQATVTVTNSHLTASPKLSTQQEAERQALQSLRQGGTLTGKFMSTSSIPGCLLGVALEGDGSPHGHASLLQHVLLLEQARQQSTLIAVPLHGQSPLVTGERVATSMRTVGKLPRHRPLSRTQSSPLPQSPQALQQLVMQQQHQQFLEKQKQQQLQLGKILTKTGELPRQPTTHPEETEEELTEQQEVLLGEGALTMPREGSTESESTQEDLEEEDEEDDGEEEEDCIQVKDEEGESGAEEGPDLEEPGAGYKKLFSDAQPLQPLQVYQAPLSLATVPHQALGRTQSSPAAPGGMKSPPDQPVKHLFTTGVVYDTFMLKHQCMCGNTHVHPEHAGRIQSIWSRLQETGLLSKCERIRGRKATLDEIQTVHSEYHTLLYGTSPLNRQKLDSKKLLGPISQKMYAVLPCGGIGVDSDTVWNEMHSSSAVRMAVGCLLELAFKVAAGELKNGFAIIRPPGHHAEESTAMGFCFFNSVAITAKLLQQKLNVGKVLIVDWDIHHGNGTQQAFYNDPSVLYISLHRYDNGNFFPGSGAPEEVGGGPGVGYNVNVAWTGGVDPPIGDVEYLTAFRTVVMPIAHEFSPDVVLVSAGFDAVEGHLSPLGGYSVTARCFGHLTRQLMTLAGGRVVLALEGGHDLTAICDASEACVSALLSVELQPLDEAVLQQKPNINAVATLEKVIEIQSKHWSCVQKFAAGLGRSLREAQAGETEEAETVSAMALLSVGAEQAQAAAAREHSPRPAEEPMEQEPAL

[5] = molecular target: T1, Protein deacetylase HDAC6 (Homo sapiens, UniProt Q9UBN7); assay: Inhibition of human HDAC6 using fluorogenic tetrapeptide RHKKAc as substrate
T1 sequence (Q9UBN7 whole entry): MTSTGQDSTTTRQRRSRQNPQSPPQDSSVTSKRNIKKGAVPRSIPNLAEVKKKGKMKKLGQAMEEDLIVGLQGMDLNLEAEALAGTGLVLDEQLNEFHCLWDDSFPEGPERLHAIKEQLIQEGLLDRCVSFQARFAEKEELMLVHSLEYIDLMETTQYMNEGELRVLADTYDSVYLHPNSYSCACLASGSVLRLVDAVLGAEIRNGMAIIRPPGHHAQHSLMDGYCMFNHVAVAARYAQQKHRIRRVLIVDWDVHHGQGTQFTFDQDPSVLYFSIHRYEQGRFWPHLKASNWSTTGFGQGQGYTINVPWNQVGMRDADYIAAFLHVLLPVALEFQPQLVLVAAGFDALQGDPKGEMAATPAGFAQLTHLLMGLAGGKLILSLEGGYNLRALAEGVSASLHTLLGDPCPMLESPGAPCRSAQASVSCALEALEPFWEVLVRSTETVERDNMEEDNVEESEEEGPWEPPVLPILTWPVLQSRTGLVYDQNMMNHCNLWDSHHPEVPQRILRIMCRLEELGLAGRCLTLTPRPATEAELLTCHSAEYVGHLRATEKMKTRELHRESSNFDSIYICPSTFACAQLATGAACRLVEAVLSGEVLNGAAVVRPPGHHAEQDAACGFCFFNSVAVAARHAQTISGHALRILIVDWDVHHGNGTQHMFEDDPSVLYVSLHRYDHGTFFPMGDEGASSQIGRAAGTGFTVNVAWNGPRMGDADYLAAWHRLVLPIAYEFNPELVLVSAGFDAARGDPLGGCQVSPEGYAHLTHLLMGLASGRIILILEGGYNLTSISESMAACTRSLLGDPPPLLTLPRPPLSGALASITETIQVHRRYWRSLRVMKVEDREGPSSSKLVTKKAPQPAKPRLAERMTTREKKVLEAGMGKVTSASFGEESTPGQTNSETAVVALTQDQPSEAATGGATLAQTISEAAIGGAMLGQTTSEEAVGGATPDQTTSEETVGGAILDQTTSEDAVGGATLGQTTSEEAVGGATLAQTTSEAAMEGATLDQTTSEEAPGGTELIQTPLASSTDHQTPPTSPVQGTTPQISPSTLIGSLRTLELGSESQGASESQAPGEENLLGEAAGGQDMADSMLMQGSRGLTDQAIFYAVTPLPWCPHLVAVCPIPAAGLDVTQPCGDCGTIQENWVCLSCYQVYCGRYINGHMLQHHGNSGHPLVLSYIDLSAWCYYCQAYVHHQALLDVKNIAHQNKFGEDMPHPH

Histone deacetylase 8 = molecular target: T2, Histone deacetylase 8 (Homo sapiens, UniProt Q9BY41); assay: Inhibition of human HDAC8 using fluorogenic tetrapeptide RHKKAc as substrate
T2 sequence (Q9BY41 whole entry): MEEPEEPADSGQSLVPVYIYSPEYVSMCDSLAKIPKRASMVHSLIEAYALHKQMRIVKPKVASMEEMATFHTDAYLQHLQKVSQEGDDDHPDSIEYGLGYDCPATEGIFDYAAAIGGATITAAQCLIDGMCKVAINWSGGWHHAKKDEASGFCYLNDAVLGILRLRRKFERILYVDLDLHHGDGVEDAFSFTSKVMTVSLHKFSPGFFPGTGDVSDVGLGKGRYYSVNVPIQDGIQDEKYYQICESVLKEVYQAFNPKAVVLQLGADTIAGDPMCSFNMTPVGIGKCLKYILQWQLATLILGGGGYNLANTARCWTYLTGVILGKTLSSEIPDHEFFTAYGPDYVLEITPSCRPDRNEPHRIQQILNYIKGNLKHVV

Histone deacetylase 9 = Histone deacetylase 9 (Homo sapiens, UniProt Q9UKV0); assay: Inhibition of human HDAC9 using fluorogenic tetrapeptide RHKKAc as substrate
Histone deacetylase 9, sequence (Q9UKV0 whole entry): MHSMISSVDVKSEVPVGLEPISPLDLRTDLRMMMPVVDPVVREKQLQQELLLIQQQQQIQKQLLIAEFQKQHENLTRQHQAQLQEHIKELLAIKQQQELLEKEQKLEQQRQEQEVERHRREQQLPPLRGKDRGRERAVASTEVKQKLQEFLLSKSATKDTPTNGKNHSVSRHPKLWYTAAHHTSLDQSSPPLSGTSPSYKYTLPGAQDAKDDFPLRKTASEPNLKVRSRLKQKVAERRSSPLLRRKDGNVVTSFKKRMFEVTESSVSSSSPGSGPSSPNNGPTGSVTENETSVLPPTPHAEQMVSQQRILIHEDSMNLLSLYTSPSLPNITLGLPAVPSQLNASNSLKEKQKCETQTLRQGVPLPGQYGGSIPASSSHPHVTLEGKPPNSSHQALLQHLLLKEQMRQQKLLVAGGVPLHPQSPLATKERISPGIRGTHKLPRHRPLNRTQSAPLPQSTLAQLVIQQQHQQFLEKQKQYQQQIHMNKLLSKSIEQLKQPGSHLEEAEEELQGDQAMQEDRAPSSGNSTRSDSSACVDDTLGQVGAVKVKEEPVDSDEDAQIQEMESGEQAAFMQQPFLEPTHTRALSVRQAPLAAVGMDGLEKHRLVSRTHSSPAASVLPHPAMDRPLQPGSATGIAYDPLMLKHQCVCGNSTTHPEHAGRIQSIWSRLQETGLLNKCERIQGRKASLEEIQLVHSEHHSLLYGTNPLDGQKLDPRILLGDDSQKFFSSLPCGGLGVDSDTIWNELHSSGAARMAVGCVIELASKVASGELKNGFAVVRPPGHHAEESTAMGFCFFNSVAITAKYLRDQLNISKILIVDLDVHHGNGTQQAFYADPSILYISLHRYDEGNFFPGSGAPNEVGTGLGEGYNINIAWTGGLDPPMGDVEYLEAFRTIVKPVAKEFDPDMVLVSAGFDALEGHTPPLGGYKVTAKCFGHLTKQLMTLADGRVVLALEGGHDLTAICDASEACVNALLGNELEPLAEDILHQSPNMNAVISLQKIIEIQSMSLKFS

[6] = molecular target: T3, Polyamine deacetylase HDAC10 (Homo sapiens, UniProt Q969S8); assay: Inhibition of human HDAC10 using fluorogenic tetrapeptide RHKKAc as substrate
T3 sequence (Q969S8 whole entry): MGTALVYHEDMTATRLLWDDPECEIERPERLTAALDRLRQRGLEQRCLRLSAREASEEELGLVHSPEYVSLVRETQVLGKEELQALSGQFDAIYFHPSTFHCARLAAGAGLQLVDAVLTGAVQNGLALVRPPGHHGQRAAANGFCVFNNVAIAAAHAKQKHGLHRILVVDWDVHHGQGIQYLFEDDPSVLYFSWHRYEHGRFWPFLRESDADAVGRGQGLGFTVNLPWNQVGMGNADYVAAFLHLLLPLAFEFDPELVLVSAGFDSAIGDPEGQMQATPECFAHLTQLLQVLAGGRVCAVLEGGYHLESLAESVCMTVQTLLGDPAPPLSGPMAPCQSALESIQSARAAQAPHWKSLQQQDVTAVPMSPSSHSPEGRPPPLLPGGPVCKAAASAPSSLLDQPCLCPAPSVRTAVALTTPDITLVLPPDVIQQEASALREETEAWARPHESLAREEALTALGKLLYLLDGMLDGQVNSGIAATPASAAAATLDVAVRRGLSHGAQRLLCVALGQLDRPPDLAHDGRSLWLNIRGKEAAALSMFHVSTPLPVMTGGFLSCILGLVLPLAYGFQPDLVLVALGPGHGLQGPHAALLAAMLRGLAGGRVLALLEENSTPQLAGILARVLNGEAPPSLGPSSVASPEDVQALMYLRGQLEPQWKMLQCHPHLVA

Histone deacetylase 11 = molecular target: T4, Histone deacetylase 11 (Homo sapiens, UniProt Q96DB2); assay: Inhibition of human HDAC11 using fluorogenic tetrapeptide RHKKAc as substrate
T4 sequence (Q96DB2 whole entry): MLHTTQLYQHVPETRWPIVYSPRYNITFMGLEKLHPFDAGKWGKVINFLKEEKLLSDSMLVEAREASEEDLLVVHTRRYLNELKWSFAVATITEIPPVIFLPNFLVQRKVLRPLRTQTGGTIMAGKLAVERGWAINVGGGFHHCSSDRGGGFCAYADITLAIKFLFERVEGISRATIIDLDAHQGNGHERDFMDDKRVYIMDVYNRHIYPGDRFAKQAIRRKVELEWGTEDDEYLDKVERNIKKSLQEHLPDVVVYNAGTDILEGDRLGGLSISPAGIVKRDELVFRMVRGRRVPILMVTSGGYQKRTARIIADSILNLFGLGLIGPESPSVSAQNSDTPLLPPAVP

IGROV-1 [7] = assay: Cell cycle arrest in human IGROV1 cells assessed as accumulation at G1 phase at IC80 after 24 hrs by propidium iodide staining-based flow cytometry (reference value: 49.98%); format: functional
Procedure, shortened: (§2)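 Cell-cycle distribution in IGROV-1 cells read by flow cytometry of propidium iodide–stained cells.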

IGROV-1 [8] = assay: Cell cycle arrest in human IGROV1 cells assessed as accumulation at S phase at IC80 after 24 hrs by propidium iodide staining-based flow cytometry (reference value: 36.81%); format: functional; procedure, shortened: as §2
[9] = Cell cycle arrest in human IGROV1 cells assessed as accumulation at G2/M phase at IC80 after 24 hrs by propidium iodide staining-based flow cytometry (reference value: 13.21%); format: functional; conditions: IGROV-1; procedure, shortened: as §2
[10] = molecular target: T5, Protein deacetylase HDAC6 (Homo sapiens) (UniProt Q9UBN7); assay: Inhibition of HDAC6 in human IGROV1 cells assessed as increase in tubulin acetylation at IC80 after 4 to 24 hrs by Western blot analysis; format: cell-based; conditions: IGROV-1
T5 sequence (whole entry): T1 sequence (Q9UBN7 whole entry)
Procedure, shortened: (§3)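 Cells treated with various concentrations of HDAC inhibitors, collected, lysed and analysed by Western blotting.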

IGROV-1 [11] = assay: Induction of DNA damage in human IGROV1 cells assessed as p53 phosphorylation at Ser15 at 1 to 2 uM after 4 to 48 hrs by Western blot analysis; format: functional, cell-based; procedure, shortened: as §3
HCT-116 [12] = assay: Anticancer activity against human HCT116 cells xenografted in athymic nude Swiss mouse assessed as tumor growth inhibition at 50 mg/kg, po administered once-daily for 5 days a week for 5 weeks starting 3 days post tumor implantation; format: functional; conditions: read-out: TGI
Procedure, shortened: (§4)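 Female athymic Swiss nude mice given 10⁷ exponentially growing HCT116 cells s.c. in the right flank; tumor lines maintained by serial s.c. fragment passage. Dosing began 3 days after implantation: 50 mg/kg orally, once daily 4–5 days/week for 5 weeks (24 doses total). Compound dissolved in DMSO, diluted in PBS with 5% Cremophor to 10% DMSO final.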

Mus musculus = assay: Toxicity in athymic nude Swiss mouse xenografted with human HCT116 cells at 50 mg/kg, po administered once-daily for 5 days a week for 5 weeks starting 3 days post tumor implantation; format: organism-based, HCT-116; parameters: dose 50 mg/kg, route oral; conditions: in vivo; procedure, shortened: as §4

O=C(CCCCCCC(=O)Nc1ccccc1)NO [VORINOSTAT]
Activity (IGROV-1 [1]): 37%

O=C(/C=C/c1ccc(-c2ccccc2)cc1)NO
IC50 [2]: 4.3 µM

O=C(/C=C/c1ccc(-c2cccc(C34CC5CC(CC(C5)C3)C4)c2)cc1)NO
IC50 (Histone deacetylase 2): > 10 µM
IC50 (cells): > 10 µM
IC50 (HCT-116 [3]): 10.3 µM
IC50 (IGROV-1 [4]): 1.23 µM
IC50 [2]: 5.7 µM

O=C(/C=C/c1ccc(-c2ccc(O)c(C34CC5CC(CC(C5)C3)C4)c2)c(Cl)c1)NO
IC50 (cells): 5.4 µM
IC50 (HCT-116 [3]): 5.4 µM
IC50 (IGROV-1 [4]): 1.34 µM
IC50 [2]: 1.6 µM

O=C(NO)c1ccc2cc(-c3ccc(O)c(C45CC6CC(CC(C6)C4)C5)c3)ccc2c1
IC50 (cells): 1 µM
IC50 (HCT-116 [3]): 0.7 µM
IC50 (IGROV-1 [4]): 0.65 µM
IC50 [2]: 1.1 µM

COc1ccc(-c2ccc(/C=C/C(=O)NO)cc2)cc1
IC50 (Histone deacetylase 1): 8.55 µM
IC50 (Histone deacetylase 3): 84.5 µM
IC50 (Histone deacetylase 4): 99.4 µM
IC50 (Histone deacetylase 5): 29.6 µM
IC50 [5]: 0.0368 µM
IC50 (Histone deacetylase 8): 0.0698 µM
IC50 (Histone deacetylase 9): 39.3 µM
IC50 [6]: 91 µM
IC50 (Histone deacetylase 11): 73 µM
Activity (IGROV-1 [1]): 90%
Activity (IGROV-1 [7]): 42.05%
Activity (IGROV-1 [8]): 55.84%
Activity [9]: 2.11%

COc1ccc(-c2ccc3cc(C(=O)NO)ccc3c2)cc1C12CC3CC(CC(C3)C1)C2
IC50 (cells): 1.3 µM
IC50 (HCT-116 [3]): 1.4 µM
IC50 (IGROV-1 [4]): 1.5 µM
IC50 [2]: 4.16 µM

O=C(/C=C/c1ccc(-c2cc3c(c(C45CC6CC(CC(C6)C4)C5)c2)OCCO3)cc1)NO
IC50 (cells): 1 µM
IC50 (HCT-116 [3]): 2.55 µM
IC50 (IGROV-1 [4]): 1.2 µM
IC50 [2]: 0.8 µM

O=C(/C=C/c1ccc(-c2ccc(O)c(C34CC5CC(CC(C5)C3)C4)c2)cc1)NO
IC50 (Histone deacetylase 2): 2.64 µM
IC50 (cells): 0.83 µM
IC50 (HCT-116 [3]): 0.58 µM
IC50 (IGROV-1 [4]): 1.1 µM
IC50 [2]: 1.3 µM
IC50 (Histone deacetylase 1): > 100 µM
IC50 (Histone deacetylase 3): 55.6 µM
IC50 (Histone deacetylase 4): 61.4 µM
IC50 (Histone deacetylase 5): 78.4 µM
IC50 [5]: 2.8 µM
IC50 (Histone deacetylase 8): 6.96 µM
IC50 (Histone deacetylase 9): 41.4 µM
IC50 [6]: > 100 µM
IC50 (Histone deacetylase 11): 57.2 µM

COc1ccc(-c2ccc(/C=C/C(=O)NO)cc2)cc1C12CC3CC(CC(C3)C1)C2
IC50 (Histone deacetylase 2): 2.3 µM
IC50 (cells): 1.42 µM
IC50 (HCT-116 [3]): 1.3 µM
IC50 (IGROV-1 [4]): 0.96 µM
IC50 [2]: 1.8 µM
IC50 (Histone deacetylase 11): 77 µM
Activity (IGROV-1 [1]): 42%
Activity [10]: inactive
Activity (IGROV-1 [11]): Active
Activity (IGROV-1 [7]): 78.46%
Activity (IGROV-1 [8]): 18.14%
Activity [9]: 3.39%
inhibition in vivo at 50 mg/kg (HCT-116 [12]): 60%
Activity (Mus musculus): Non-toxic

O=C(/C=C/c1ccc(-c2ccc(O)cc2)cc1)NO
IC50 (Histone deacetylase 1): 5.51 µM
IC50 (Histone deacetylase 3): 4.57 µM
IC50 (Histone deacetylase 4): 17.1 µM
IC50 (Histone deacetylase 5): 11.2 µM
IC50 [5]: 0.0418 µM
IC50 (Histone deacetylase 8): 0.162 µM
IC50 (Histone deacetylase 9): 8.92 µM
IC50 [6]: 11 µM
IC50 (Histone deacetylase 11): 5.01 µM

Reference: ChEMBL document CHEMBL3232764, “Influence of the adamantyl moiety on the activity of biphenylacrylohydroxamic acid-based HDAC inhibitors” (Eur J Med Chem, 2014)
